test system: Rattus norvegicus; test: Maximum fall in mean arterial blood pressure (MABP) at 1 mg/kg po bid after 4 days of treatment in conscious chronically-instrumented renovascular hypertensive rats; assay type: functional; details: not given
Procedure, shortened: (§1)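 Male Chbb:THOM rats (140–150 g) made renovascular hypertensive by a silver clip (internal diameter 0.20 mm) on the left renal artery under pentobarbitone-sodium (50 mg/kg ip). Chronic-use pressure transmitter implanted. Conscious animals dosed orally twice daily for 4 days. Mean arterial pressure and heart rate recorded continuously at 1-h intervals over 96 h, given as mean ± SE.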

`CCCc1nc2c(C)cc(-c3nc4ccccc4n3C)cc2n1Cc1ccc(-c2ccccc2C(=O)O)cc1` was tested. Which MABP did it give?
The MABP was 68 mmHg.

test system: Rattus norvegicus; test: Tested for percent inhibition of AII pressor response 2 hr after i.v. administration of 0.3 mg/Kg in rats; assay type: functional; details: iv

Which inhibition in vivo at 0.3 mg/kg does the source give for `CCCCc1nc2ccc(N3CCCCC3=O)cc2n1Cc1ccc(-c2ccccc2-c2nnn[nH]2)cc1` here?
The inhibition in vivo at 0.3 mg/kg was 60%.

With `CCCCc1nc2ccc(N3CCCCS3(=O)=O)cc2n1Cc1ccc(-c2ccccc2-c2nnn[nH]2)cc1` as the molecule, how does the inhibition in vivo at 0.3 mg/kg read?
Its inhibition in vivo at 0.3 mg/kg is 60%.

test system: Rattus norvegicus; test: Fall in mean arterial blood pressure (MABP) at 1 mg/kg po bid for 4 days after first treatment in conscious chronically-instrumented renovascular hypertensive rats; assay type: functional; details: not given; procedure, shortened: as §1

For `CCCc1nc2c(C)cc(-c3nc4ccccc4n3C)cc2n1Cc1ccc(-c2ccccc2C(=O)O)cc1`, which MABP is on record?
Its MABP is 42 mmHg.

biological target: T1, Type-1 angiotensin II receptor B (Rattus norvegicus, UniProt P29089); test: Inhibition of specific binding of [125I]angiotensin-II to angiotensin 1 receptor in rat lung membrane preparation; assay type: cell membranes; details: not given
T1 sequence (P29089 whole entry): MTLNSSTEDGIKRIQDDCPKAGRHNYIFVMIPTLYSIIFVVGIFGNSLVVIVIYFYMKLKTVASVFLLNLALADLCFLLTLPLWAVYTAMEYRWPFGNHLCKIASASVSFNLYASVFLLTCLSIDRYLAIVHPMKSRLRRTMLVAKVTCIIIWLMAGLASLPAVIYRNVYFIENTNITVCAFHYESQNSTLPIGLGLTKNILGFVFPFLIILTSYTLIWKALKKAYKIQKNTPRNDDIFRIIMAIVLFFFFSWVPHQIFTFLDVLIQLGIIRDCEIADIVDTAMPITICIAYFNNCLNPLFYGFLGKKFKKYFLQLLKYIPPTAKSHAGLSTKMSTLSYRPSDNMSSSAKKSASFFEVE
Procedure, shortened: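 Membranes from lungs of male Wistar rats (Chbb:THOM, 200–220 g), homogenized in Tris buffer pH 7.20 and spun at 1000g, then twice at 48 000g. DMSO ≤1%. Nonspecific binding defined with 1 μM AII. Filtration, gamma counting. IC50 from nonlinear fit; Ki by Cheng–Prusoff.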

Which IC50 does the source give for `CCCc1nc2c(C)cc(-c3nc4ccccc4n3C)cc2n1Cc1ccc(-c2ccccc2C(=O)O)cc1` here?
Its IC50 is 3 nM.

With `CCCCC(=O)Nc1ccc2nc(CCCC)n(Cc3ccc(-c4ccccc4C(=O)O)cc3)c2c1` as the molecule, how does the IC50 read?
The IC50 was 86 nM.

For `CCCCc1nc2cc(N)ccc2n1Cc1ccc(-c2ccccc2C(=O)O)cc1`, which IC50 is on record?
The IC50 was 820 nM.

For `CCCCCNc1ccc2nc(CCCC)n(Cc3ccc(-c4ccccc4C(=O)O)cc3)c2c1`, which IC50 is on record?
The IC50 was 390 nM.

`CCCCc1nc2ccc(N3CCCCC3=O)cc2n1Cc1ccc(-c2ccccc2-c2nnn[nH]2)cc1` was tested. Which IC50 did it give?
Its IC50 is 4 nM.

Which IC50 does the source give for `CCCCc1nc2ccc(N3CCCCS3(=O)=O)cc2n1Cc1ccc(-c2ccccc2-c2nnn[nH]2)cc1` here?
Its IC50 is 3 nM.

How did the IC50 turn out when `CCCc1nc2c(C)cc(CN(C)C)cc2n1Cc1ccc(-c2ccccc2C(=O)O)cc1` was run?
Its IC50 is 158 nM.

How did the IC50 turn out when `CCCCc1nc2c(C)cccc2n1Cc1ccc(-c2ccccc2C(=O)O)cc1` was run?
Its IC50 is 1200 nM.

Which IC50 does the source give for `CCCCc1nc2ccc(C)cc2n1Cc1ccc(-c2ccccc2C(=O)O)cc1` here?
Its IC50 is 850 nM.

Which IC50 does the source give for `CCCCc1nc2ccc(NC(=O)N(C)C)cc2n1Cc1ccc(-c2ccccc2C(=O)O)cc1` here?
Its IC50 is 24 nM.

Which IC50 does the source give for `CCCCc1nc2ccc(NC(=O)N(C)C)cc2n1Cc1ccc(-c2ccccc2-c2nn[nH]n2)cc1` here?
The IC50 was 8 nM.

With `CCCCc1nc2ccc(N)cc2n1Cc1ccc(-c2ccccc2C(=O)O)cc1` as the molecule, how does the IC50 read?
Its IC50 is 540 nM.

Which IC50 does the source give for `CCCCc1nc2ccc(NC(=O)NC3CCCCC3)cc2n1Cc1ccc(-c2ccccc2C(=O)O)cc1` here?
The IC50 was 26 nM.

For `CCCc1nc2ccc(-c3nc4ccccc4n3C)cc2n1Cc1ccc(-c2ccccc2C(=O)O)cc1`, which IC50 is on record?
The IC50 was 3 nM.

How did the IC50 turn out when `CCCCc1nc2cccc(NC(=O)NC3CCCCC3)c2n1Cc1ccc(-c2ccccc2C(=O)O)cc1` was run?
Its IC50 is 160 nM.

For `CCCCc1nc2cc(NC(C)=O)ccc2n1Cc1ccc(-c2ccccc2C(=O)O)cc1`, which IC50 is on record?
The IC50 was 460 nM.

How did the IC50 turn out when `CCCCc1nc2ccc(N(C)C(=O)NC3CCCCC3)cc2n1Cc1ccc(-c2ccccc2C(=O)O)cc1` was run?
The IC50 was 26 nM.

`CCCCc1nc2cc(C)ccc2n1Cc1ccc(-c2ccccc2C(=O)O)cc1` was tested. Which IC50 did it give?
The IC50 was 1200 nM.

Which IC50 does the source give for `CCCc1nc2c(C)cc(-c3ccccn3)cc2n1Cc1ccc(-c2ccccc2-c2nnn[nH]2)cc1` here?
The IC50 was 5 nM.

For `CCCCc1nc2ccc(N3CCCCS3(=O)=O)cc2n1Cc1ccc(-c2ccccc2C(=O)O)cc1`, which IC50 is on record?
The IC50 was 34 nM.

For `CCCCc1nc2cccc(C)c2n1Cc1ccc(-c2ccccc2C(=O)O)cc1`, which IC50 is on record?
The IC50 was 480 nM.

Which IC50 does the source give for `CCCCc1nc2ccc(N(C)C(=O)NC3CCCCC3)cc2n1Cc1ccc(-c2ccccc2-c2nn[nH]n2)cc1` here?
The IC50 was 10 nM.

Which IC50 does the source give for `CCCCc1nc2ccc(N(C)S(=O)(=O)CCC)cc2n1Cc1ccc(-c2ccccc2C(=O)O)cc1` here?
Its IC50 is 33 nM.

For `CCCc1nc2ccc(-c3ccccn3)cc2n1Cc1ccc(-c2ccccc2-c2nnn[nH]2)cc1`, which IC50 is on record?
Its IC50 is 11 nM.

`CCCCc1nc(Cl)c(CO)n1Cc1ccc(-c2ccccc2C(=O)O)cc1` was tested. Which IC50 did it give?
Its IC50 is 350 nM.

With `CCCCc1nc2ccc(NC(C)=O)cc2n1Cc1ccc(-c2ccccc2C(=O)O)cc1` as the molecule, how does the IC50 read?
Its IC50 is 180 nM.

`CCCCc1nc2c(NC(C)=O)cccc2n1Cc1ccc(-c2ccccc2C(=O)O)cc1` was tested. Which IC50 did it give?
Its IC50 is 5700 nM.

For `CCCCc1nc2cccc(NC(C)=O)c2n1Cc1ccc(-c2ccccc2C(=O)O)cc1`, which IC50 is on record?
The IC50 was 1800 nM.

For `CCCCc1nc2cc(NC(=O)NC3CCCCC3)ccc2n1Cc1ccc(-c2ccccc2C(=O)O)cc1`, which IC50 is on record?
Its IC50 is 800 nM.

For `CCCCc1nc2ccc(NC(=O)NC3CCCCC3)cc2n1Cc1ccc(-c2ccccc2-c2nn[nH]n2)cc1`, which IC50 is on record?
Its IC50 is 21 nM.

With `CCCc1nc2ccc(-c3nc4ccccc4n3C)cc2n1Cc1ccc(-c2ccccc2-c2nn[nH]n2)cc1` as the molecule, how does the IC50 read?
The IC50 was 5 nM.

How did the IC50 turn out when `CCCCc1nc2c(NC(=O)NC3CCCCC3)cccc2n1Cc1ccc(-c2ccccc2C(=O)O)cc1` was run?
The IC50 was 29300 nM.

`CCCc1nc2c(C)cc(-c3nc4ccccc4n3C)cc2n1Cc1ccc(-c2ccccc2-c2nnn[nH]2)cc1` was tested. Which IC50 did it give?
Its IC50 is 13 nM.

Which IC50 does the source give for `CCCCc1nc2c(N)cccc2n1Cc1ccc(-c2ccccc2C(=O)O)cc1` here?
The IC50 was 1700 nM.

With `CCCc1nc2ccc(-c3nc4ccccc4o3)cc2n1Cc1ccc(-c2ccccc2-c2nn[nH]n2)cc1` as the molecule, how does the IC50 read?
The IC50 was 240 nM.

`CCCc1nc2c(C)cc(-c3cn4ccccc4n3)cc2n1Cc1ccc(-c2ccccc2-c2nnn[nH]2)cc1` was tested. Which IC50 did it give?
The IC50 was 3 nM.

Which IC50 does the source give for `CCCCc1nc2ccc(N3CCCCC3=O)cc2n1Cc1ccc(-c2ccccc2C(=O)O)cc1` here?
The IC50 was 81 nM.

With `CCCCc1nc2ccc(N3CCCCC3)cc2n1Cc1ccc(-c2ccccc2C(=O)O)cc1` as the molecule, how does the IC50 read?
Its IC50 is 160 nM.

How did the IC50 turn out when `CCCCc1nc2ccccc2n1Cc1ccc(-c2ccccc2C(=O)O)cc1` was run?
Its IC50 is 400 nM.
